# Measured values of several laboratories.
# CDK2: Cyclin-dependent kinase 2 (CDK2, Homo sapiens, UniProt P24941)
SMILES,target,test,system,conditions,quantity,result
C1=C/COCc2cc(ccc2OCCN2CCCC2)Nc2nccc(n2)-c2cccc(c2)COC/1,"Cyclin-dependent kinase 2 homolog (CRK2, Plasmodium falciparum, UniProt P61075)",cell-free assay,,0.1 µM,remaining signal,85%
NC/C(=C\F)COc1cccc(Cn2c(=S)[nH]c(=O)c3[nH]cnc32)c1,"Voltage-dependent N-type calcium channel subunit alpha-1B (Cacna1b, Rattus norvegicus, UniProt Q02294)","ligand displacement, radioligand",,10 µM,inhibition,< 50%
Cc1cc(S(=O)(=O)NC2CC(N3CCN(CC4CCN(c5cccc6c5n(C)c(=O)n6C5CCC(=O)NC5=O)CC4)C4(CC4)C3)C2)ccc1Nc1ncc(C(F)(F)F)c(N2CCC[C@](C)(O)C2)n1 (stereo partly drawn),CDK2,"protein level, degrader, western blot",MKN-1,,Dmax,92%
CCN1/C(=C/C(C)=O)Sc2ccc(F)cc21,"Alpha-1A adrenergic receptor (Adra1a, Rattus norvegicus, UniProt P43140)","ligand displacement, radioligand",,10 µM,inhibition,1.54%
Cc1cc(=O)oc2cc(NC(=O)[C@H](CCCN=C(N)N)NC(=O)[C@H](CCCN=C(N)N)NC(=O)OCc3ccccc3)ccc12,"Cathepsin B (CTSB, Homo sapiens, UniProt P07858)","enzyme activity, substrate, fluorescence",,pH 5,Km,858 µM
Cc1cc(S(=O)(=O)NCCO[C@H]2CC[C@H](CN3CCC(c4ccc5c(c4)n(C)c(=O)n5C4CCC(=O)NC4=O)CC3)CC2)ccc1Nc1ncc(C(F)(F)F)c([C@H]2CC[C@@](C)(O)CC2)n1 (stereo partly drawn),CDK2,"protein level, degrader, western blot",MKN-1,,Dmax,90%
C#Cc1cc(-c2cc(Nc3nc(N[C@@H](C)c4ccc(F)cn4)ncc3Cl)n[nH]2)ccc1C=O,"Tyrosine-protein kinase Fyn (FYN, Homo sapiens, UniProt P06241)","enzyme activity, inhibitor",,0.2 µM,inhibition,66.5%
COc1cc(Br)cc(C2NC(=O)NC(C)=C2C(=O)OCc2ccccc2)c1O (stereo not drawn),"Voltage-dependent L-type calcium channel subunit alpha-1C (Cacna1c, Rattus norvegicus, UniProt P22002)","ion current, inhibitor, patch clamp",HEK293,10 µM,inhibition,> 60%
Cc1cc(S(=O)(=O)NC2CCC(CC3CCN(c4ccc(C5CCC(=O)NC5=O)cc4)CC3)CC2)ccc1Nc1ncc(C(F)(F)F)c(N2CCC[C@](C)(O)C2)n1 (stereo partly drawn),CDK2,"protein level, degrader, western blot",MKN-1,,Dmax,80%
Cc1cc(O)c(-c2ccc([C@@H](C)CN(C)C)cc2)c2c1[nH]c(=O)c1sccc12,"MAP kinase-activated protein kinase 3 (MAPKAPK3, Homo sapiens, UniProt Q16644)","enzyme activity, inhibitor",,0.1 µM,inhibition,-21.1%
Cc1cc(S(=O)(=O)NCCO[C@H]2CC[C@H](CN3CCC(c4ccc5c(c4F)n(C)c(=O)n5C4CCC(=O)NC4=O)CC3)CC2)ccc1Nc1ncc(C(F)(F)F)c([C@H]2CC[C@@](C)(O)CC2)n1 (stereo partly drawn),CDK2,"protein level, degrader, western blot",MKN-1,,Dmax,86%
CCCCC(=O)Nc1ccc(-c2ccc3ncn(CCC)c(=O)c3c2)cn1,"Serine/threonine-protein kinase D3 (PRKD3, Homo sapiens, UniProt O94806)","binding, competition with immobilised ligand",,0.5 µM,remaining binding,92%
